Here are results for 13 compounds from PubChem BioAssay.

Test [1] is described as follows: RPL19A-GFP modulators, yeast TOR pathway, confirmation, cell-based, S. cerevisiae, flow cytometry, cherry picks, mother/daughter gates (AID 2270;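 active means GFP response below 50% of the DMSO control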). The note with it: S. cerevisiae RPL19A-GFP strain, 3 h, at 10 µM, stronger effect = lower value, 100 = same GFP as DMSO wells. On the technique in general: Flow cytometry measures light scatter and fluorescence of single cells or particles in a stream.

Test [2] in a line: LAP4-GFP expression modulators in yeast, confirmation, cell-based, cherry picks, flow cytometry, mother/daughter gates (AID 2271;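 active means GFP response above 150% of the DMSO control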;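 further: ratio of sample to DMSO plate mean so 100% equals DMSO level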). The note with it: S. cerevisiae LAP4-GFP strain, 3 h, at 10 µM, stronger effect = higher value, 100 means same as DMSO control. In a few lines:
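material = Alexa 633-stained baker's yeast GFP-fusion strain | amount = 0.2 OD600 cells | schedule = 30 °C, 3 h compound incubation, rotating | signal = GFP by flow cytometry | measure = per-gate (all, mother, daughter) GFP response vs DMSO | controls = positive rapamycin (400 ng/mL), negative DMSO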

Test [3] can be described thus: modulators of MEP2-GFP levels in yeast, confirmation, S. cerevisiae, flow cytometry GFP, cherry picks (AID 2272;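 active means GFP response above 150% of the DMSO control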;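 further: ratio of well signal to plate DMSO mean so 100% equals DMSO level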). The note with it: S. cerevisiae MEP2-GFP strain, 3 h, at 10 µM, stronger effect = higher value.
Test [4] is described as follows: AGP1-GFP expression modulators, hit retest, confirmation, cell-based, flow cytometry, S. cerevisiae, cherry picks (AID 2273).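 Further: median GFP channel fluorescence over the whole cell population gate.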 The note with it: S. cerevisiae AGP1-GFP strain, 3 h, at 10 µM.
Test [5] in a line: modulators of CIT2-GFP expression in yeast, confirmation, S. cerevisiae, GFP fusion, cherry picks, mother/daughter gates (AID 2274). The note with it: S. cerevisiae CIT2-GFP strain, flow cytometry, 3 h, at 10 µM, stronger effect = higher value.
[6] abbreviates: measured here: daughter cell gate.
Where [7] appears, read: measured here: mother cell gate.
The mark [8] stands for this setting: measured here: daughter cell gate response.
Setting [9] is: measured here: mother cell gate response.

Structures are written as SMILES. Activity calls are given as the source filed them.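 How the source made its calls, unless noted: active means GFP response above 150% of the DMSO level; inconclusive means fewer than 70 events counted for a yeast strain; inactive means the rest.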

For the compound `CCN(CC)CCNC(=O)Cn1c(-c2ccccn2)nc2ccccc21`, the GFP response vs DMSO in test [1] is 99.5% (inactive); in test [1] (setting [6]), 98.1%; in test [1] (setting [7]), 99.6%; in test [3], 100% (inactive). For the same compound, the GFP response relative to DMSO in test [2] was 96.2% (inactive); in test [2] (setting [8]) it was 98.7%; in test [2] (setting [9]), 98.3%. The GFP response, % of DMSO in test [4] is 94.3% (inactive); in test [5], 97.8% (inactive); in test [5] (setting [6]), 96.5%; in test [5] (setting [7]), 97.7%.

For `COc1ccc(/C=C/C(=O)c2c(O)cc(C)oc2=O)c(OC)c1`, the GFP response vs DMSO in test [1] is 104% (inactive); in test [1] (setting [6]) it was 101%; in test [1] (setting [7]), 103%; in test [3], 103% (inactive). Moreover, the values for the GFP response relative to DMSO in test [2], in test [2] (setting [8]) and in test [2] (setting [9]) were 102% (inactive), 101% and 103%, respectively. In addition, the GFP response, % of DMSO in test [4] was 100% (inactive); in test [5], 95.9% (inactive); in test [5] (setting [6]) it was 95.6%; in test [5] (setting [7]), 90.7%.

For `COc1cc(/C=C2\C(=O)ON=C2c2ccccc2)cc(Br)c1O`, the GFP response vs DMSO in test [1] was 92.7% (inactive); in test [1] (setting [6]) it was 95.6%; in test [1] (setting [7]), 88.3%; in test [3], 99.3% (inactive). In addition, the GFP response relative to DMSO in test [2] is 114% (inactive); in test [2] (setting [8]), 113%; in test [2] (setting [9]), 115%. For the same compound, the GFP response, % of DMSO in test [4] was 92.7% (inactive); in test [5], 94.4% (inactive); in test [5] (setting [6]), 95.8%; in test [5] (setting [7]), 89.3%.

`COc1cc(/C=C2\C(=O)N(CCC#N)N=C2C)c(Br)cc1OC(C)C`: the GFP response vs DMSO in test [1] is 105% (inactive); in test [1] (setting [6]), 103%; in test [1] (setting [7]), 102%; in test [3] it was 107% (inactive). Further, the figures for the GFP response relative to DMSO in test [2], in test [2] (setting [8]) and in test [2] (setting [9]) were 165% (active), 145% and 168%, respectively. Moreover, the GFP response, % of DMSO in test [4] is 100% (inactive); in test [5] it was 93.9% (inactive); in test [5] (setting [6]), 94.8%; in test [5] (setting [7]), 90.2%.

Consider `COc1ccc(/C=N/Nc2nc(-c3cccnc3)nc3ccccc23)c(OC)c1`, for which the GFP response vs DMSO in test [1] is 98% (inactive); in test [1] (setting [6]), 97.6%; in test [1] (setting [7]) it was 98.2%; in test [3], 111% (inactive). Also, the GFP response relative to DMSO was 96.7% (inactive) in test [2], 94.4% in test [2] (setting [8]) and 98.3% in test [2] (setting [9]). For the same compound, the GFP response, % of DMSO was 96.8% (inactive) in test [4], 108% (inactive) in test [5], 112% in test [5] (setting [6]) and 107% in test [5] (setting [7]).

In the case of `CN=C(NC)SC1CC(=O)N(c2ccccc2)C1=O` (stereo not drawn), the GFP response vs DMSO is 99.3% (inactive) in test [1], 97.8% in test [1] (setting [6]), 102% in test [1] (setting [7]) and 97.8% (inactive) in test [3]. Also, the GFP response relative to DMSO was 99.8% (inactive) in test [2], 98.7% in test [2] (setting [8]) and 103% in test [2] (setting [9]). For the same compound, the GFP response, % of DMSO is 93.5% (inactive) in test [4], 92.6% (inactive) in test [5], 93.2% in test [5] (setting [6]) and 91.2% in test [5] (setting [7]).

As to `N#C/C(=C\c1c(N2CCCCC2)nc2ccccn2c1=O)C(=O)NCc1ccco1`, the GFP response vs DMSO in test [1] was 98.7% (inactive); in test [1] (setting [6]), 98.8%; in test [1] (setting [7]), 99.5%; in test [3], 97.5% (inactive). The GFP response relative to DMSO is 97.7% (inactive) in test [2], 97.9% in test [2] (setting [8]) and 96.5% in test [2] (setting [9]). Besides, the GFP response, % of DMSO in test [4] was 99.7% (inactive); in test [5] it was 99.3% (inactive); in test [5] (setting [6]), 100%; in test [5] (setting [7]) it was 96.8%.

For `COc1ccc(C(=O)/C(=C/O)N=Nc2ccc(F)cc2)cc1`, the GFP response vs DMSO in test [1] is 99.1% (inactive); in test [1] (setting [6]), 97.8%; in test [1] (setting [7]), 98.6%; in test [3], 102% (inactive). Also, the GFP response relative to DMSO is 106% (inactive) in test [2], 89.3% in test [2] (setting [8]) and 109% in test [2] (setting [9]). For the same compound, the GFP response, % of DMSO was 91.4% (inactive) in test [4], 83.5% (inactive) in test [5], 85.3% in test [5] (setting [6]) and 80.5% in test [5] (setting [7]).

In the case of `O=C1c2ccsc2SCCN1Cc1c(Cl)cccc1Cl`, the GFP response vs DMSO in test [1] was 102% (inactive); in test [1] (setting [6]), 99.2%; in test [1] (setting [7]), 102%; in test [3], 93.5% (inactive). Moreover, the GFP response relative to DMSO is 98.7% (inactive) in test [2], 97.2% in test [2] (setting [8]) and 102% in test [2] (setting [9]). Also, the GFP response, % of DMSO in test [4] was 93.9% (inactive); in test [5] it was 103% (inactive); in test [5] (setting [6]) it was 101%; in test [5] (setting [7]) it was 104%.

As for `O=C(O)CSc1nnc(-c2ccncc2)n1CCc1ccccc1`, the GFP response vs DMSO in test [1] is 98.2% (inactive); in test [1] (setting [6]), 98.4%; in test [1] (setting [7]), 100%; in test [3], 100% (inactive). Besides, the GFP response relative to DMSO in test [2] was 102% (inactive); in test [2] (setting [8]), 98.7%; in test [2] (setting [9]), 103%. Besides, the GFP response, % of DMSO in test [4] was 98.3% (inactive); in test [5], 91.3% (inactive); in test [5] (setting [6]), 91.5%; in test [5] (setting [7]) it was 90.2%.

In the case of `CCc1noc(C)c1C(=O)Nc1nc(-c2ccc(Cl)cc2Cl)cs1`, the GFP response vs DMSO in test [1] was 95.6% (inactive); in test [1] (setting [6]) it was 95.6%; in test [1] (setting [7]), 94%; in test [3], 103% (inactive). The GFP response relative to DMSO in test [2] is 97.7% (inactive); in test [2] (setting [8]), 96%; in test [2] (setting [9]) it was 97.4%. Further, the GFP response, % of DMSO in test [4] is 96.1% (inactive); in test [5], 94.4% (inactive); in test [5] (setting [6]), 97.6%; in test [5] (setting [7]), 93.8%.

Take `Cc1ccc(N2C(=O)C3C4C=CC(CNC(=S)N5CCN(c6cccc(C)c6)C(C)C5)(O4)C3C2=O)cc1` (stereo not drawn): the GFP response vs DMSO in test [1] is 97.3% (inactive); in test [1] (setting [6]) it was 97.3%; in test [1] (setting [7]) it was 96.7%; in test [3], 103% (inactive). For the same compound, the GFP response relative to DMSO in test [2] was 92.9% (inactive); in test [2] (setting [8]), 92.9%; in test [2] (setting [9]), 94.4%. The GFP response, % of DMSO in test [4] is 103% (inactive); in test [5], 100% (inactive); in test [5] (setting [6]), 97.6%; in test [5] (setting [7]), 100%.

On to `Cc1ccc(/C=C/C(=O)N2CC(C)CC(C)C2)o1` (stereo not drawn), for which the GFP response vs DMSO is 103% (inactive) in test [1], 105% in test [1] (setting [6]), 101% in test [1] (setting [7]) and 116% (inactive) in test [3]. Also, the GFP response relative to DMSO is 111% (inactive) in test [2], 107% in test [2] (setting [8]) and 113% in test [2] (setting [9]). Besides, the GFP response, % of DMSO is 105% (inactive) in test [4], 106% (inactive) in test [5], 103% in test [5] (setting [6]) and 105% in test [5] (setting [7]).
